Results on 14 compounds are retold here after ChEMBL document CHEMBL1141506, “Synthesis and cytotoxic activity of a new series of topoisomerase I inhibitors” (Bioorg Med Chem Lett, 2008).

Broadly, the IC50 is the concentration that gives 50% inhibition. Read a low IC50 as greater potency in that assay.

Calls of active or inactive are those of the source. The calls are words filed in the database; no cut-off is given here. Some results are limits rather than exact numbers.

For one test, the system named is NCI-H460. Put plainly: Cytotoxicity against human NCI-H460 cells after 1 hr. The format is functional, cell-based. The settings on record: NCI-H460, 1 h. The gist of the method: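 Cells harvested at 72 h and counted by Coulter counter. IC50 is the concentration giving 50% less growth than untreated control, as mean of three assays.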
Test [1] addresses T1, DNA topoisomerase 1 (Homo sapiens) (UniProt P11387).
T1 sequence (whole entry): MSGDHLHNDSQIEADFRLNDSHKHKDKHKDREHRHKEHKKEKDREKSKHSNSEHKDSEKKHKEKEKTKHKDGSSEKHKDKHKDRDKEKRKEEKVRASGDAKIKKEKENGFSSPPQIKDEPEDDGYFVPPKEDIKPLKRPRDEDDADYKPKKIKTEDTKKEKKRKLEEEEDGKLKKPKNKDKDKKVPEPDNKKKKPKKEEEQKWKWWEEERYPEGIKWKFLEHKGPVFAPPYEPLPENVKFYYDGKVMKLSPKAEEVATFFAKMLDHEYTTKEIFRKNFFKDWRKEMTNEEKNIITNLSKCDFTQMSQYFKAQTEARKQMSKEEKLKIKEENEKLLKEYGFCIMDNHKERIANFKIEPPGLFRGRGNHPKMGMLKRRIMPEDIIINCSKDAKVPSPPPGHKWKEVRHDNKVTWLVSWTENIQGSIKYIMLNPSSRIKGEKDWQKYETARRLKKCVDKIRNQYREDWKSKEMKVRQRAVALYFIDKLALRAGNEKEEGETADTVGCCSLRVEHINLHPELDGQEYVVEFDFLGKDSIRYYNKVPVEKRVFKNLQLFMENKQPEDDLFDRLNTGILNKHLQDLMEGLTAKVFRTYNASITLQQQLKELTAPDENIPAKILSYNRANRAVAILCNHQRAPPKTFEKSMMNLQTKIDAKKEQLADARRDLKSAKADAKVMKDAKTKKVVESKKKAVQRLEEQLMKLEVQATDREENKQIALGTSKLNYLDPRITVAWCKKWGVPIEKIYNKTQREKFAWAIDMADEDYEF
Put plainly: Inhibition of human recombinant topoisomerase 1 assessed as DNA plasmid relaxation after 30 mins. The gist of the method:
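Supercoiled pBR322 DNA (200 ng) with purified topo I in 20 mM Tris–HCl pH 7.6, 150 mM KCl, 5 mM MgCl2, 0.1 mM EDTA, 0.1 mM DTT, 0.5 µg/ml BSA. Compound at 1, 10, 50 µM, 30 min at 37 °C. Stopped with SDS/proteinase K at 42 °C for 45 min. Run on 0.8% agarose, ethidium bromide stained.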

For test [2], the target named is T1, DNA topoisomerase 1 (Homo sapiens). Kind of test: Effect on stabilization of human recombinant topoisomerase 1-mediated DNA cleavage after 30 mins. The procedure, abridged:
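3'-end-labelled 751-bp BamHI–EcoRI SV40 DNA fragment (20,000 cpm/sample) with 640 ng full-length human recombinant topo I. Buffer: 10 mM Tris–HCl pH 7.6, 150 mM KCl, 5 mM MgCl2, 15 µg/ml BSA, 0.1 mM DTT. Drug at 1, 10, 50 µM, 30 min at 37 °C. Stopped with 0.5% SDS/0.3 mg/ml proteinase K, 45 min at 42 °C. Denaturing 8% polyacrylamide gel.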

In the test with NCI-H460, `Cc1oc2c3c(ccc2c(=O)c1Br)C(=O)c1ccc(Br)c(O)c1C3=O` registered an IC50 of 4.95 µM. For the same compound, the result in test [1] was inactive.

`O=C1c2cccc(O)c2C(=O)c2c1ccc1c(=O)cc(-c3ccccc3)oc21` had an IC50 with NCI-H460 of 7.06 µM.

In the test with NCI-H460, `COc1cccc2c1C(=O)c1c(O)ccc([N+](=O)[O-])c1C2=O` yielded an IC50 of 160 µM. Further, the outcome in test [2] was Active.

With `COc1cccc2c1C(=O)c1c(OCCN(C)C)cccc1C2=O`, the IC50 in the test on NCI-H460 is more than 100 µM. For the same compound, in test [2], the result was Active.

For the compound `Cc1cc(=O)c2ccc3c(c2o1)C(=O)c1c(O)ccc([N+](=O)[O-])c1C3=O`, the concentration for half-maximal inhibition (IC50) in the test with NCI-H460 turned out to be 9.1 µM.

In the test on NCI-H460, `COc1cc(OC)c2c(c1)C(=O)c1cc(OC)c3c(=O)cc(C)oc3c1C2=O` registered an IC50 of more than 100 µM.

Take `COc1cccc2c1C(=O)c1c(ccc3c(=O)cc(-c4ccccc4)oc13)C2=O`: the IC50 in the test on NCI-H460 is more than 100 µM.

In the test with NCI-H460, `COc1cccc2c1C(=O)c1c(O)cccc1C2=O` showed an IC50 of more than 100 µM. For the same compound, the outcome in test [2] was Active.

For `Cc1cc(=O)c2ccc3c(c2o1)C(=O)c1c(O)cccc1C3=O`, 5.5 µM corresponded to half-maximal inhibition in the test on NCI-H460 (IC50). In addition, the outcome in test [1] was inactive. Moreover, the result in test [2] was Active.

With `Cc1oc2c3c(ccc2c(=O)c1Br)C(=O)c1cccc(O)c1C3=O`, the IC50 in the test on NCI-H460 was found to be 6.5 µM.

As for `CC[C@@]1(O)C(=O)OCc2c1cc1n(c2=O)Cc2cc3c(CN(C)C)c(O)ccc3nc2-1` [TOPOTECAN], in the test on NCI-H460, the IC50 was 1.18 µM.

In turn, `Cc1cc(=O)c2ccc3c(c2o1)C(=O)c1c(OCCN(C)C)cccc1C3=O` showed an IC50 in the test with NCI-H460 of 7.15 µM.

In the test with NCI-H460, `Cc1cc(=O)c2c(O)cc3c(c2o1)C(=O)c1c(O)cc(O)cc1C3=O` [TOPOPYRONE C] returned an IC50 of 29.5 µM.

In the test with NCI-H460, `COc1cccc2c1C(=O)c1c(ccc3c(=O)cc(C)oc13)C2=O` registered an IC50 of more than 260 µM.
